Data taken from ChEMBL document CHEMBL1142637, “New caryophyllene derivatives from Betula litwinowii” (2000).
Converted amounts (≈) assume the structure as drawn.

What was measured:
Assay type in all cases: functional
[1] = test system: Akanthomyces muscarius; assay: Antifungal activity against Cephalosporium ophidicola at 200 ug/mL after 7 to 10 days by agar tube dilution technique
Outline: (§1)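 Agar tube dilution against plant pathogenic fungi. Compound in DMSO was mixed into molten SDA to a final 200 μg/mL and solidified as slants at room temperature. Slants were inoculated with 4×4 mm plugs cut from 1-week cultures and incubated 7–10 days at 29 °C. Linear growth (mm) was measured, and % inhibition was calculated against a DMSO-only medium control. Ketoconazole served as the reference drug.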

[2] = test system: Ceratobasidium cereale; assay: Antifungal activity against Rhizoctonia cerealis at 200 ug/mL after 7 to 10 days by agar tube dilution technique; outline: as §1
[3] = test system: Drechslera; assay: Antifungal activity against Drechslera sorokinianse at 200 ug/mL after 7 to 10 days by agar tube dilution technique relative to ketoconazole; outline: as §1
[4] = test system: Fusarium solani; assay: Antifungal activity against Fusarium solani at 200 ug/mL after 7 to 10 days by agar tube dilution technique relative to ketoconazole; outline: as §1
[5] = test system: Escherichia coli; assay: Antibacterial activity against Escherichia coli after 24 hrs
Outline: (§2)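 Broth microdilution MIC. Compound stock in DMSO, serially diluted 1000 to 0.97 μg/mL in sterile distilled water. Bacteria were freshly grown in double-strength Mueller-Hinton broth and adjusted to 108 CFU/mL. Equal volumes of dilution and suspension were mixed. Sterile water well served as growth control, and dilutions without organism as negative control. After 37 °C for 24 h, MIC was read as the first well without turbidity.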

[6] = test system: Staphylococcus aureus; assay: Antibacterial activity against Staphylococcus aureus after 24 hrs; outline: as §2
[7] = test system: Micrococcus luteus; assay: Antibacterial activity against Micrococcus luteus after 24 hrs; outline: as §2
[8] = test system: Pseudomonas aeruginosa; assay: Antibacterial activity against Pseudomonas aeruginosa after 24 hrs; outline: as §2
[9] = test system: Nakaseomyces glabratus; assay: Antifungal activity against Candida glabrata after 24 hrs
Outline: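 Broth microdilution: pure compound stock in DMSO, serially diluted from 1000 to 0.97 μg/mL in sterile distilled water. Each dilution was mixed with an equal volume of standardized C. glabrata suspension in yeast medium. Sterile water served as growth control, and dilutions without organism as negative control. After 24 h at 37 °C, MIC was read as the first well without turbidity.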

[10] = test system: Bacillus cereus; assay: Antibacterial activity against Bacillus cereus after 24 hrs; outline: as §2

MIC [5] [µg/mL]	MIC [6] [µg/mL]	MIC [7] [µg/mL]	MIC [8] [µg/mL]	MIC [10] [µg/mL]	SMILES	inhibition at 200 µg/mL [1] [%]	inhibition at 200 µg/mL [2] [%]	inhibition at 200 µg/mL [3] [%]	inhibition at 200 µg/mL [4] [%]	MIC [9] [µg/mL]
250 (≈ 1120 µM)	250 (≈ 1120 µM)	250 (≈ 1120 µM)	250 (≈ 1120 µM)	125 (≈ 562 µM)	C=C1CCC[C@H](CO)CC[C@@H]2[C@@H]1CC2(C)C	100	100	75	59	125 (≈ 562 µM)
250 (≈ 774 µM)	7.81 (≈ 24.2 µM)	125 (≈ 387 µM)	62.5 (≈ 193 µM)	125 (≈ 387 µM)	O=C(N[C@H](CO)[C@H](O)c1ccc([N+](=O)[O-])cc1)C(Cl)Cl [CHLORAMPHENICOL]	–	–	–	–	–
–	–	–	–	–	CC(=O)N1CCN(c2ccc(OCC3COC(Cn4ccnc4)(c4ccc(Cl)cc4Cl)O3)cc2)CC1 (stereo unspecified) [KETOCONAZOLE]	–	–	–	–	62.5 (≈ 118 µM)
